Eleven molecules from ChEMBL document CHEMBL3351599, “Extending the N-linked aminopiperidine class to the mycobacterial gyrase domain: pharmacophore mapping from known antibacterial leads” (Eur J Med Chem, 2014) can be followed below.

Structures are written as SMILES. Values after ≈ are worked out from the molar mass of the structure shown. Where only a bound is given, the exact number is not on record here.

Data set [1] can be described thus: (§1) Inhibition of Mycobacterium tuberculosis GyrA/GyrB using relaxed pBR322 as substrate after 30 mins by DNA supercoiling assay.
Data set [2] relates to Mycobacterium tuberculosis. Description: Antimycobacterial activity against Mycobacterium tuberculosis H37Rv after 7 days by microplate alamar blue assay. It counts as functional. The conditions noted are these: 168 h. Summed up:
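M. tuberculosis H37Rv inoculum taken from fresh LJ medium, resuspended in 7H9-S (7H9 broth, 0.1% casitone, 0.5% glycerol, OADC), adjusted to McFarland No. 1 and diluted 1:20. Two-fold serial dilutions were tested over a range of 25 to 0.78. Plates were incubated 7 days at 37 °C, then alamar blue was added and incubated overnight. Blue-to-pink colour change read as growth; MIC determined.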
(The colour change of resazurin is a common sign of viable cells or microbes.)

Data set [3] in a line: Cytotoxicity against mouse RAW264.7 cells at 100 uM after 48 hrs by MTT assay. The conditions noted are these: read-out: INH. It counts as cell-based. Summed up: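 Cells seeded at 5 × 10⁵ per well with test compound at a range of concentrations. Incubated 48 h at 37 °C under 5% CO₂/[…]. MTT reagent (10 mg mL⁻¹ stock) added about 4 h before the end. Plate centrifuged, supernatant removed and formazan dissolved in DMSO. Absorbance read at 560 nm against a blank. Triplicate wells per concentration.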

Data set [4] is described as follows: Selectivity index, ratio of CC50 for mouse RAW264.7 cells to MIC for Mycobacterium tuberculosis H37Rv. The class given is toxicity. The following applies: read-out: Selectivity Index. Put shortly:
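Ratio of CC50 to MABA MIC against H37Rv. […] MTT was added 4 h before the end, formazan was dissolved in DMSO and absorbance read at 560 nm. Each concentration was run in triplicate.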

The subject of data set [5] is Mycobacterium tuberculosis. Description: Inhibition of Mycobacterium tuberculosis GyrA/GyrB using relaxed pBR322 as substrate at 0.97 uM after 30 mins by DNA supercoiling assay. Put shortly:
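Gyrase supercoiling reaction: GyrA/GyrB heterotetramer (1 U), relaxed pBR322, 1 mM ATP, HEPES-KOH pH 7.9 buffer, 30 min at 37 °C. Compounds were tested in a series of 250, 62.5, 15.6, 3.9 and 0.97. Products were resolved on 1% agarose with ethidium staining, and inhibition was quantified relative to control.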

The test system of data set [6] is Mycobacterium tuberculosis. The data set is described as §1.

Usually IC50 stands for the concentration that inhibits the measured activity by half. Low readings indicate inhibition by little substance, high ones a need for much substance. The term MIC denotes the lowest concentration found to suppress growth. The inhibition is how much of the control response was suppressed. Regarding `O=C(Nc1ccc(Cl)cc1)NC1CCN(CCn2c(=O)ccc3ncc(F)cc32)CC1`, the IC50 in data set [1] was 0.3 µM. In data set [2], this molecule showed an MIC of 1.29 µM (≈ 0.573 µg/mL). Besides, the cytotoxicity at 48 h, 100 µM in data set [3] is 25.7%. Moreover, the selectivity ratio in data set [4] was more than 77.5. In data set [5], this molecule gave an inhibition of more than 69%.

Take `COc1cnc2ccc(=O)n(CCN3CCC(NC(=O)Nc4ccc(Cl)cc4)CC3)c2c1`: in data set [1], the half-inhibitory concentration (IC50) worked out at 0.092 µM. In addition, the lowest concentration to inhibit growth in data set [2] (MIC) was 1.85 µM (≈ 0.844 µg/mL). The cytotoxicity at 48 h, 100 µM in data set [3] is 28.5%. The selectivity ratio in data set [4] was more than 54. Also, in data set [5], the inhibition was more than 83%.

With `COc1cnc2ccc(=O)n(CCN3CCC(NC(=S)Nc4ccc(F)cc4)CC3)c2c1`, it took 4.1 µM to reach half-maximal inhibition in data set [1] (IC50). Further, the MIC in data set [2] was 3.42 µM (≈ 1.56 µg/mL). Further, in data set [3], the cytotoxicity at 48 h, 100 µM came out at 38.5%. Moreover, the selectivity ratio in data set [4] is more than 29.2. This molecule also gave an inhibition in data set [5] of more than 75%.

Take `COc1cnc2ccc(=O)n(CCN3CCC(NC(=S)NCc4ccccc4)CC3)c2c1`: the IC50 in data set [1] is 1.87 µM. In data set [2], this molecule yielded an MIC of 7.5 µM (≈ 3.39 µg/mL). In addition, in data set [3], the cytotoxicity at 48 h, 100 µM came out at 33.6%. Further, the selectivity ratio in data set [4] was more than 13.3. Moreover, the inhibition in data set [5] is more than 94%.

Turning to `CC(=O)c1ccc(NC(=O)NC2CCN(CCn3c(=O)ccc4ncc(F)cc43)CC2)cc1`, the IC50 in data set [1] stood at 0.2 µM. Further, it took 2.91 µM (≈ 1.31 µg/mL) to inhibit growth in data set [2] (MIC). The cytotoxicity at 48 h, 100 µM in data set [3] was found to be 40.6%. Also, the selectivity ratio in data set [4] was more than 34. In data set [5], this molecule returned an inhibition of more than 71%.

In data set [1], `O=c1ccc2ncc(F)cc2n1CCN1CCC(NC(=S)Nc2ccc([N+](=O)[O-])cc2)CC1` gave an IC50 of 0.28 µM. Further, the MIC in data set [2] amounted to 0.91 µM (≈ 0.428 µg/mL). The cytotoxicity at 48 h, 100 µM in data set [3] came to 39.6%. For the same molecule, in data set [4], the selectivity ratio is more than 110. The inhibition in data set [5] is more than 63%.

In the case of `COc1cnc2ccc(=O)n(CCN3CCC(NC(=S)NCc4ccc(Cl)cc4)CC3)c2c1`, the IC50 in data set [1] came out at 1.53 µM. In data set [2], this molecule yielded a minimal inhibitory concentration (MIC) of 1.6 µM (≈ 0.778 µg/mL). The cytotoxicity at 48 h, 100 µM in data set [3] came to 29.4%. Further, the selectivity ratio in data set [4] was more than 62.5. Besides, the inhibition in data set [5] is more than 95%.

`COc1cnc2ccc(=O)n(CCN3CCC(NC(=O)Nc4ccc(F)cc4)CC3)c2c1` registered an IC50 in data set [1] of 0.078 µM. Besides, the inhibition result was “Dose-dependent effect” in data set [6] and more than 82% in data set [5]. The same molecule returned a minimal inhibitory concentration (MIC) in data set [2] of 0.62 µM (≈ 0.272 µg/mL). Besides, the cytotoxicity at 48 h, 100 µM in data set [3] is 31.5%. For the same molecule, the selectivity ratio in data set [4] was more than 161.

The molecule `O=c1ccc2ncc(F)cc2n1CCN1CCC(NC(=S)Nc2ccc(Cl)cc2)CC1` had an IC50 in data set [1] of 3.72 µM. Further, in data set [2], the MIC is 8.52 µM (≈ 3.92 µg/mL). For the same molecule, the cytotoxicity at 48 h, 100 µM in data set [3] came out at 40.5%. Besides, the selectivity ratio in data set [4] is more than 11.7. In data set [5], this molecule came in with an inhibition of more than 62%.

Turning to `O=C(NCc1ccccc1)NC1CCN(CCn2c(=O)ccc3ncc(F)cc32)CC1`, it took 1.5 µM to reach half-maximal inhibition in data set [1] (IC50). This molecule had an MIC in data set [2] of 7.37 µM (≈ 3.12 µg/mL). In addition, the cytotoxicity at 48 h, 100 µM in data set [3] was determined as 27.4%. Further, the selectivity ratio in data set [4] was more than 13.6. In data set [5], this molecule showed an inhibition of more than 91%.

For `O=c1ccc2ncc(F)cc2n1CCN1CCC(NC(=S)NCc2ccc(Cl)cc2)CC1`, in data set [1], the concentration for half-maximal inhibition (IC50) stood at 1.9 µM. For the same molecule, the MIC in data set [2] came to 1.64 µM (≈ 0.777 µg/mL). Also, the cytotoxicity at 48 h, 100 µM in data set [3] was found to be 43.7%. Also, in data set [4], the selectivity ratio was more than 61. Also, the inhibition in data set [5] is more than 89%.
